Results from ChEMBL document CHEMBL1255526, “Fused tricyclic pyrrolizinones that exhibit pseudo-irreversible blockade of the NK1 receptor” (Bioorg Med Chem Lett, 2010).

Tests used:
[1] = molecular target: T1, Substance-P receptor (Homo sapiens, UniProt P25103); assay: Antagonist activity at human recombinant NK1 receptor expressed in CHO cells assessed as remaining substance P level at 100 nM after 30 mins by [H3]-inositol phosphate release assay; assay type: functional, cell-based
Summary of the method: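 CHO cells with recombinant human NK1 receptor, 2.5 × 10⁴ per well, plated overnight, then prelabelled overnight at 37 °C with [3H]-myo-inositol (10–25 Ci/mmol) in inositol-free medium with 0.02% BSA. LiCl 10 mM in HEPES-buffered inositol-free DMEM, 15 min. Antagonist at 100 nM or DMSO for 30 min, then substance P for 30 min. Stopped with formic acid. [3H]-inositol phosphate captured on yttrium silicate SPA beads, 2 h. Reported as % substance P response remaining.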

[2] = molecular target: T1, Substance-P receptor; assay: Displacement of [125I]substance P from human NK1 receptor expressed in CHO cells; assay type: cell-based
Summary of the method: (§1)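 Radioligand binding: [125I]substance P displaced from human NK1 receptor expressed in CHO cells; IC50 determined. Also run with 50% serum added (human, dog, rhesus, rat or gerbil) to measure the serum shift.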

[3] = molecular target: T1, Substance-P receptor; assay: Displacement of [125I]substance P from human NK1 receptor expressed in CHO cells in presence of 50% human serum; assay type: cell-based; summary of the method: as §1
[4] = molecular target: T2, Nuclear receptor subfamily 1 group I member 2 (Homo sapiens, UniProt O75469); assay: Inhibition of human PXR induction
T2 sequence (O75469 whole entry): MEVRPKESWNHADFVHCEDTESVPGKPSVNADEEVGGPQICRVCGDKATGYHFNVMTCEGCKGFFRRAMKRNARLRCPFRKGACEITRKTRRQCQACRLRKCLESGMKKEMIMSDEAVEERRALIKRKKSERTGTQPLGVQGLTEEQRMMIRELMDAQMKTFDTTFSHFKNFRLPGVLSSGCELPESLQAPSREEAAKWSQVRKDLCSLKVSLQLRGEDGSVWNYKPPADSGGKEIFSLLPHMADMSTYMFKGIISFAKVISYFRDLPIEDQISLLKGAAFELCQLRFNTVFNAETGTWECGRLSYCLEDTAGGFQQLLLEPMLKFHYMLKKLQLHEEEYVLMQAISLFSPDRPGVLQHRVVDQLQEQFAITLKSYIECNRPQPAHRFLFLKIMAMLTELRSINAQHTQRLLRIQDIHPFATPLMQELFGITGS

[5] = molecular target: T3, PXR (nuclear receptor subfamily 1 group I member 2) (Homo sapiens, UniProt O75469); assay: Inhibition of human PXR induction at 10 uM
T3 sequence (O75469 whole entry): T2 sequence (O75469 whole entry)
Summary of the method: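 Human PXR induction measured at 10 µM compound, expressed as % of maximal induction.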

[6] = Binding affinity to potassium channel IKr
[7] = Binding affinity to calcium channel
Summary of the method: (§2)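 Ion channel binding assay; IC50 values calculated for sodium channel and for calcium channel (Dlz site).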

[8] = Binding affinity to sodium channel; summary of the method: as §2
[9] = system: Meriones unguiculatus; assay: Inhibition of GR-73632-induced foot tapping in Mongolian gerbil at 3 mg/kg after 24 hrs; assay type: functional
Summary of the method: (§3)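 Gerbils given antagonist at the dose and pretreatment time shown (1 mg/kg at 1 h, 3 mg/kg at 24 h); foot tapping then induced with the NK1 agonist GR73632. Read-out is % inhibition of tapping; ED50 or ID50 from dose–response.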

[10] = organism: Meriones unguiculatus; assay: Inhibition of GR-73632-induced foot tapping in Mongolian gerbil after 24 hrs; assay type: functional; settings: read-out: ED50; summary of the method: as §3
[11] = system: Meriones unguiculatus; assay: Inhibition of GR-73632-induced foot tapping in Mongolian gerbil at 1 mg/kg after 1 hr; assay type: functional; summary of the method: as §3

T1 sequence (P25103 whole entry): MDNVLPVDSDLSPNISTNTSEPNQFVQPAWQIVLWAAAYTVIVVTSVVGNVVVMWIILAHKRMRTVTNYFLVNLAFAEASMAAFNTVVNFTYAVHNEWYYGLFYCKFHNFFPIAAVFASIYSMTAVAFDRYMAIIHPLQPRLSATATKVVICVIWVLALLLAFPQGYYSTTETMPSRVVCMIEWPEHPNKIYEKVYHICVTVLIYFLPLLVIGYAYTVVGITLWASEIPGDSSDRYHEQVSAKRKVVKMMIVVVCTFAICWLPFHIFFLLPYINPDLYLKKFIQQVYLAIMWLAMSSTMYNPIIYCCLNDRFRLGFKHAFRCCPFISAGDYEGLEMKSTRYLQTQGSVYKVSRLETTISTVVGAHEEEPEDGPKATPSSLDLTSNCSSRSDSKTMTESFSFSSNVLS

Compound | Activity [1] | IC50 [2] | IC50 [3] | IC50 [4] | Emax at 10 µM [5] | IC50 [7] | IC50 [8] | IC50 [6] | inhibition in vivo at 3 mg/kg [9] | ED50 [10] | inhibition in vivo at 1 mg/kg [11]
C[C@@H](O[C@H]1CN2C(=O)C3CNCC3[C@H]2[C@@H]1c1ccc(F)cc1)c1cc(C(F)(F)F)cc(C(F)(F)F)c1 (single isomer, unassigned) | 46% |  |  |  |  |  |  |  |  |  | 
C[C@@H](O[C@H]1CN2C(=O)CC[C@H]2[C@@H]1c1ccc(F)cc1)c1cc(C(F)(F)F)cc(C(F)(F)F)c1 | 88% |  |  | 4800 nM | 50% | 1580 nM | 1750 nM | 5700 nM | 100% | 0.2 mg/kg | 
C[C@@H](O[C@H]1CN2C(=O)C3CNCC3[C@H]2[C@@H]1c1ccc(F)cc1)c1cc(C(F)(F)F)cc(C(F)(F)F)c1 (stereo in doubt; 6b) [FIRST ELUDED ISOMER] |  | 0.31 nM | 3.2 nM |  |  | 310 nM |  | 2710 nM | 12% |  | 
CC[C@@]1(O)C[C@H]2[C@H]3[C@H](c4ccc(F)cc4)[C@@H](O[C@H](C)c4cc(C(F)(F)F)cc(C(F)(F)F)c4)CN3C(=O)[C@H]2C1 | 31% | 0.21 nM | 2.3 nM |  |  |  |  |  |  |  | 
C[C@@H](O[C@H]1CN2C(=O)C3CN(C4=CC(=O)CC4)CC3[C@H]2[C@@H]1c1ccc(F)cc1)c1cc(C(F)(F)F)cc(C(F)(F)F)c1 (single isomer, unassigned) | 11% |  |  |  |  |  |  |  |  |  | 
C[C@@H](O[C@H]1CN2C(=O)[C@H]3C[C@](C)(O)C[C@H]3[C@H]2[C@@H]1c1ccc(F)cc1)c1cc(C(F)(F)F)cc(C(F)(F)F)c1 | 24% | 0.066 nM | 1.2 nM |  |  |  |  |  |  |  | 
C[C@@H](O[C@H]1CN2C(=O)C3CN(C4=CC(=O)CC4)CC3[C@H]2[C@@H]1c1ccc(F)cc1)c1cc(C(F)(F)F)cc(C(F)(F)F)c1 (single isomer, unassigned) [FIRST ELUDED ISOMER] |  | 0.17 nM | 1.9 nM |  |  | 8810 nM |  | 1430 nM | 32% |  | 
C[C@@H](O[C@H]1CN2C(=O)C3CN(C4=CC(=O)CC4)CC3[C@H]2[C@@H]1c1ccc(F)cc1)c1cc(C(F)(F)F)cc(C(F)(F)F)c1 (stereo in doubt; 18b) | 7% |  |  |  |  |  |  |  |  |  | 
C[C@@H](O[C@H]1CN2C(=O)C3CNCC3[C@H]2[C@@H]1c1ccc(F)cc1)c1cc(C(F)(F)F)cc(C(F)(F)F)c1 (stereo in doubt; 6b) | 60% |  |  |  |  |  |  |  |  |  | 
C[C@@H](O[C@H]1CN2C(=O)C3CNCC3[C@H]2[C@@H]1c1ccc(F)cc1)c1cc(C(F)(F)F)cc(C(F)(F)F)c1 (single isomer, unassigned) [FIRST ELUDED ISOMER] |  | 1.5 nM | 15 nM |  |  |  |  |  |  |  | 
CC[C@]1(O)C[C@H]2[C@H]3[C@H](c4ccc(F)cc4)[C@@H](O[C@H](C)c4cc(C(F)(F)F)cc(C(F)(F)F)c4)CN3C(=O)[C@H]2C1 | 4% | 0.16 nM | 1.7 nM | 3300 nM | 51% | 8420 nM |  | 1770 nM | 100% | 0.06 mg/kg | 
C[C@@H](O[C@H]1CN2C(=O)CC(N)[C@H]2[C@@H]1c1ccc(F)cc1)c1cc(C(F)(F)F)cc(C(F)(F)F)c1 (stereo partly specified) | 75% |  |  | > 25000 nM | 1% | 1880 nM | 7720 nM | 9500 nM | 100% | 0.92 mg/kg | 
C[C@@H](O[C@H]1CN2C(=O)C(N)C[C@H]2[C@@H]1c1ccc(F)cc1)c1cc(C(F)(F)F)cc(C(F)(F)F)c1 (stereo partly specified) | 59% |  |  | > 25000 nM | 7% | 210 nM | 240 nM | 6500 nM | 100% | 0.61 mg/kg | 
C[C@@H](O[C@H]1CN2C(=O)C3CN(C4=CC(=O)CC4)CC3[C@H]2[C@@H]1c1ccc(F)cc1)c1cc(C(F)(F)F)cc(C(F)(F)F)c1 (stereo in doubt; 18b) [FIRST ELUDED ISOMER] |  | 0.09 nM | 1 nM |  |  | 4810 nM |  | 730 nM |  |  | 92%

Second part, led by results:

Activity [1] | IC50 [2] | IC50 [3] | IC50 [4] | Emax at 10 µM [5] | IC50 [7] | IC50 [8] | Compound | IC50 [6] | inhibition in vivo at 3 mg/kg [9] | ED50 [10] | inhibition in vivo at 1 mg/kg [11]
10% | 0.11 nM | 1 nM | > 25000 nM | 0% | 590 nM | 520 nM | C[C@@H](O[C@H]1CN2C(=O)[C@H]3C[C@H](N)C[C@H]3[C@H]2[C@@H]1c1ccc(F)cc1)c1cc(C(F)(F)F)cc(C(F)(F)F)c1 | 1730 nM | 100% | 1.33 mg/kg | 
35% | 0.08 nM | 1.7 nM |  |  |  |  | C[C@@H](O[C@H]1CN2C(=O)[C@H]3C[C@H](O)C[C@H]3[C@H]2[C@@H]1c1ccc(F)cc1)c1cc(C(F)(F)F)cc(C(F)(F)F)c1 |  |  |  | 
93% | 1.5 nM | 47 nM |  |  |  |  | C[C@@H](O[C@H]1CN2C(=O)[C@@H]3C[C@H](N)C[C@@H]3[C@H]2[C@@H]1c1ccc(F)cc1)c1cc(C(F)(F)F)cc(C(F)(F)F)c1 |  |  |  | 
3% | 0.06 nM | 0.77 nM | 4500 nM | 65% |  |  | C[C@@H](O[C@H]1CN2C(=O)[C@H]3C[C@@H](O)C[C@H]3[C@H]2[C@@H]1c1ccc(F)cc1)c1cc(C(F)(F)F)cc(C(F)(F)F)c1 |  | 100% |  | 100%
4% | 0.14 nM | 1.3 nM | > 25000 nM | 0% | 210 nM | 210 nM | C[C@@H](O[C@H]1CN2C(=O)[C@H]3C[C@H](NCc4ccccc4)C[C@H]3[C@H]2[C@@H]1c1ccc(F)cc1)c1cc(C(F)(F)F)cc(C(F)(F)F)c1 | 300 nM | 94% |  | 
58% | 0.14 nM | 2.3 nM |  |  |  |  | C[C@@H](O[C@H]1CN2C(=O)[C@@H]3C[C@@H](NCc4ccccc4)C[C@@H]3[C@H]2[C@@H]1c1ccc(F)cc1)c1cc(C(F)(F)F)cc(C(F)(F)F)c1 |  | 6% |  | 81%
6% | 0.09 nM | 1 nM | > 25000 nM | 0% | 1230 nM | 710 nM | C[C@@H](O[C@H]1CN2C(=O)[C@H]3C[C@@H](N)C[C@H]3[C@H]2[C@@H]1c1ccc(F)cc1)c1cc(C(F)(F)F)cc(C(F)(F)F)c1 | 990 nM | 91% |  | 
94% | 1.2 nM | 13 nM |  |  |  |  | C[C@@H](O[C@H]1CN2C(=O)[C@@H]3C[C@H](NCc4ccccc4)C[C@@H]3[C@H]2[C@@H]1c1ccc(F)cc1)c1cc(C(F)(F)F)cc(C(F)(F)F)c1 |  |  |  | 
61% | 0.66 nM | 13 nM |  |  |  |  | CC(O[C@H]1CN2C(=O)[C@@H]3CC(N)C[C@@H]3[C@H]2[C@@H]1c1ccc(F)cc1)c1cc(C(F)(F)F)cc(C(F)(F)F)c1 (single isomer, unassigned) |  |  |  | 
2% | 0.17 nM | 1.8 nM | > 25000 nM | 0% | 140 nM |  | C[C@@H](O[C@H]1CN2C(=O)[C@H]3C[C@@H](NCc4ccccc4)C[C@H]3[C@H]2[C@@H]1c1ccc(F)cc1)c1cc(C(F)(F)F)cc(C(F)(F)F)c1 | 280 nM | 100% | 0.47 mg/kg | 
